Consider twelve compounds from publication PMC9753112 (ACS Omega, 2022).

The test system of one series is MCF-7. To be noted: antiproliferative activity ref 29; cited from earlier work.
The test system of a further series is HEPG-2. To be noted: antiproliferative activity ref 29; cited from earlier work.
For series [1], the system named is HepG2 cells. The series can be described thus: MTT cytotoxicity assay, HepG2 cells. Type of series: cell-based. To be noted: Homo sapiens, HepG2, read-out: IC50 (HepG2). In outline: (§1)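 Cells grown in medium with 10% FBS and 1% penicillin-streptomycin under CO2 at 37 °C and seeded at 5 × 10^4 per well. They were exposed to the test compound at 0.01, 0.1, 1, 10 and 100 μM, and viability was read by MTT absorbance as percent of control. IC50 came from dose-response curves, averaged over three independent trials.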

The test system of series [2] is MCF-7 cells. Briefly: MTT cytotoxicity assay, MCF-7 cells. The following applies: for IC50: Homo sapiens; for cytotoxicity in words: against MCF-7 and HepG2 cells. Type of series: cell-based. In outline:
as §1
(Tetrazolium assays rely on reduction of a dye to a coloured formazan, in cell work by metabolically active cells.)

In another series the target is PARP-1 (Homo sapiens, UniProt P09874). The series can be described thus: PARP-1 enzyme inhibition. Type of series: biochemical.
A further series concerns the target EGFR (Homo sapiens, UniProt P00533). Briefly: EGFR enzyme inhibition. In kind it is biochemical.
The subject of series [3] is solid Ehrlich carcinoma cells. Briefly: In vivo solid Ehrlich carcinoma.
Series [4] concerns HepG2 cells. The series can be described thus: Cell cycle analysis. Type of series: cell-based. A digest of the protocol:
(§2)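 DNA content of untreated and treated cells was measured by flow cytometry as histograms. The percentage of cells in each cycle phase was compared before and after 48 h exposure.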

Series [5] concerns normal cell lines MCF-10A and THLE2. Briefly: MTT assay on normal breast. In kind it is cell-based. A digest of the protocol: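 Normal breast MCF-10A and normal liver THLE2 cells, cultured with 10% FBS and 1% penicillin-streptomycin under CO2 at 37 °C. They were seeded at 5 × 10^4 per well and treated with the test compound at 0.01–100 μM. MTT absorbance gave percent viability versus untreated control.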

In series [6] the test system is HepG2 cells. The series can be described thus: Annexin V/PI apoptosis-necrosis assessment, HepG2. In kind it is cell-based. To be noted: HepG2, IC50 dose, 48 h.
Series [7] relates to MCF-7 cells. Briefly: Cell cycle analysis. Type of series: cell-based. A digest of the protocol: as §2
Series [8] relates to MCF-7 cells. Briefly: Annexin V/PI apoptosis-necrosis assessment, MCF-7. Type of series: cell-based. The following applies: MCF-7, IC50 dose, 48 h.
Series [9] concerns MCF-7 cells. To be noted: read-out: IC50 (MCF-7 cells); cytotoxic action ref 32; cited from earlier work.
[10] abbreviates: SEC-bearing mice, 5 mg/kg BW IP, seven doses, mean ± SD n = 6.
The mark [11] stands for this setting: SEC-bearing mice, 5 mg/kg BW IP, seven doses, mean ± SD n = 6, 5 mg/kg.
Setting [12] is: SEC-bearing mice, after treatment.

Converted amounts (≈) assume the structure as drawn. “And” between values parts separate entries of the source, which are not always exact repeats. Equal entries are not always repeated. “Also recorded” adds a separate entry of the source. Where two headings read alike, the source gives them in different places.

Chain of EGFR (P00533 25-1210): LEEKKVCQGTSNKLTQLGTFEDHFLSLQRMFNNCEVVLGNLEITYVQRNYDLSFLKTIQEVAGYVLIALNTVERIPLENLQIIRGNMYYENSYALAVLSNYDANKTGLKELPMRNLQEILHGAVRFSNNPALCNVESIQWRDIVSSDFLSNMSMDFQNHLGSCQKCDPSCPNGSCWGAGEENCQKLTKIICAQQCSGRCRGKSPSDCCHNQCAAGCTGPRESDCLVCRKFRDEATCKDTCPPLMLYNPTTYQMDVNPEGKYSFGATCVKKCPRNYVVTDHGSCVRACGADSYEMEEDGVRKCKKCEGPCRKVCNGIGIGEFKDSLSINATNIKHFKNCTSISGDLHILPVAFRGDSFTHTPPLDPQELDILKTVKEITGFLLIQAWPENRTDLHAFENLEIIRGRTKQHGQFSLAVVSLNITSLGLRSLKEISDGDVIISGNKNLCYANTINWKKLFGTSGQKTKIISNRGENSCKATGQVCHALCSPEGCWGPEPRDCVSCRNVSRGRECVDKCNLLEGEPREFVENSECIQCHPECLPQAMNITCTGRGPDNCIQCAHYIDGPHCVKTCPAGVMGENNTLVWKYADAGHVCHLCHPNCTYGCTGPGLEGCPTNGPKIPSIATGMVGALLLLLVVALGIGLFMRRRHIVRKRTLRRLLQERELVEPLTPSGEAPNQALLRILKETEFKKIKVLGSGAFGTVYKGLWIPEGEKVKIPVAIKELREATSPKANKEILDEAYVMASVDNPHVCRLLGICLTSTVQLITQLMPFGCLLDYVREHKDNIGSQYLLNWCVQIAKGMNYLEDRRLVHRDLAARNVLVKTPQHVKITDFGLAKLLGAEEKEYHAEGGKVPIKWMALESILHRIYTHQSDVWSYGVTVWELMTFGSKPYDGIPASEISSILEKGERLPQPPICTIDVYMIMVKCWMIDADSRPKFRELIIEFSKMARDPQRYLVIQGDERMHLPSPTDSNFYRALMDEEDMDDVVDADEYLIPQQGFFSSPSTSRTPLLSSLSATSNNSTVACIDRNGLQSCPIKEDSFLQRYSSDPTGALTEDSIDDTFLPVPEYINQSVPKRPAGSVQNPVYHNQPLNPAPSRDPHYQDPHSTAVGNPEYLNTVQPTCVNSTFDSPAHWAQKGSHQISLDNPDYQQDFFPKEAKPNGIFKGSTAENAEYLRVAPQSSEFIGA
Chain of PARP-1 (P09874 whole entry): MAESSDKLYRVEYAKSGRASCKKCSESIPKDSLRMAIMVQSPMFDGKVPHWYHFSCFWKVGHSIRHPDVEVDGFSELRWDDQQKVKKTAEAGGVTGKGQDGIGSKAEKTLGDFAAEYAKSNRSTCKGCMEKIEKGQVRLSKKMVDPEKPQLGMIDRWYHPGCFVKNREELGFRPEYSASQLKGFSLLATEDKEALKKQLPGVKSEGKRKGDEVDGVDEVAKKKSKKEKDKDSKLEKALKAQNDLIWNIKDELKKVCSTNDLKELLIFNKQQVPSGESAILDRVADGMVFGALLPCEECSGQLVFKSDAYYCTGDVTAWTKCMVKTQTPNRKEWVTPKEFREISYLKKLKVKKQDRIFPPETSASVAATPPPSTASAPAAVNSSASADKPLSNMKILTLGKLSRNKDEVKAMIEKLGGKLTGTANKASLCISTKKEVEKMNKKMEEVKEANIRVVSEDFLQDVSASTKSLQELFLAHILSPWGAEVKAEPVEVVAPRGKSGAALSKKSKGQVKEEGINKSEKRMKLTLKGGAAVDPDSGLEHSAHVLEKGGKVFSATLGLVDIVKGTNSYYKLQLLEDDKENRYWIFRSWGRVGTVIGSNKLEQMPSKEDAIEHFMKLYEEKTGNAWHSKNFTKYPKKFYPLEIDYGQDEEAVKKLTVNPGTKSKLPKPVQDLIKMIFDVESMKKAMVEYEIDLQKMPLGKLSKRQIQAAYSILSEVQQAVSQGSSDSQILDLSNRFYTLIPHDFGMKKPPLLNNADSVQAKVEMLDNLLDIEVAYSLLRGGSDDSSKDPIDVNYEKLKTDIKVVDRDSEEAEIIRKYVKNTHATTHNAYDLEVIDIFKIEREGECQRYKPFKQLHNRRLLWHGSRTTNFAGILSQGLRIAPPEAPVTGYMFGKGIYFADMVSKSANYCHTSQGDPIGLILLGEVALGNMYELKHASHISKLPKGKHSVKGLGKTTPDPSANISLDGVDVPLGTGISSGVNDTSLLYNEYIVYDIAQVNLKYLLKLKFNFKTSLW

With `COc1cccc2c1C(=O)c1c(O)c3c(c(O)c1C2=O)C[C@@](O)(C(=O)CO)C[C@@H]3O[C@H]1C[C@H](N)[C@H](O)[C@H](C)O1` [doxorubicin], the “IC50 (MCF-7)” value in the series on MCF-7 is 4.0 µg/mL (≈ 7.36 µM). The “IC50 (HEPG-2)” value in the series on HEPG-2 is 4.0 µg/mL (≈ 7.36 µM).

What is called IC50 is the concentration needed to halve the response being measured. As to `S=c1[nH]nc(-c2cc3ccccc3[nH]2)n1-c1ccccc1` [3a, 5-(1H-Indol-2-yl)-4-phenyl-1,2,4-triazole-3(4H)-thione], the half-inhibitory concentration (IC50) with HepG2 cells [1] turned out to be 7390 nM.

With `S=c1[nH]nc(-c2cc3ccccc3[nH]2)n1-c1ccc(Cl)cc1` [3b, 4-(4-Chlorophenyl)-5-(1H-indol-2-yl)-2H-1,2,4-triazole-3(4H)-thione], the IC50 worked out at 17200 nM in the series with HepG2 cells [1] and 14200 nM in the series with MCF-7 cells [2] (MCF7, read-out: IC50 (MCF-7)).

With `CC(O)CSc1nnc(-c2cc3ccccc3[nH]2)n1-c1ccccc1` (stereo not drawn) [13a, 3-(2-Hydroxyprop-1-ylsulfanyl)-5-(1H-indol-2-yl)-4-phenyl-1,2,4-triazole], the IC50 in the series with HepG2 cells [1] is 8910 nM; in the series with MCF-7 cells [2] (MCF7, read-out: IC50 (MCF-7)) it was 6210 nM; in the series with MCF-7 cells [2] (MCF7, read-out: IC50 range), 6210 to 16300 nM; against PARP-1 it was 21.6 nM; against EGFR, 140 nM. The cytotoxicity in words entry in the series on MCF-7 cells [2] is “moderate activity”.

On to `C#Cc1cccc(Nc2ncnc3cc(OCCOC)c(OCCOC)cc23)c1` [Erlotinib, reference compound], for which the IC50 was found to be 2910 nM in the series with HepG2 cells [1] and 2510 nM in the series with MCF-7 cells [2] (MCF7, read-out: IC50 (MCF-7)). Besides, the total protein in series [3] (setting [10]) is reported as 6.2 ± 0.47 g/dL. In [3] (setting [10]), this compound registered a tumor volume of 114.6 ± 12.5 mm^3. Besides, the tumor weight in series [3] (setting [11]) is 69.3 mg and 69.3 ± 2.19 mg.

`O=c1[nH]cc(F)c(=O)[nH]1` [5-FU, reference compound]: the “tumor inhibition ratio (TIR%)” value in series [3] (SEC-bearing mice, 5 mg/kg BW IP, seven doses) worked out at 65.7%. Moreover, in series [3] (setting [10]), the tumor volume worked out at 114 mm^3.

For the compound `O=C(NNC(=S)Nc1ccccc1)c1cc2ccccc2[nH]1` [2a, 1-(1H-Indol-2-yl-carbonyl)-4-Phenyl-thiosemicarbazide], the IC50 in the series with HepG2 cells [1] is 12400 nM.

With `OCCSc1nnc(-c2cc3ccccc3[nH]2)n1-c1ccccc1` [12a, 3-(2-Hydroxyeth-1-ylsulfanyl)-5-(1H-indol-2-yl)-4-phenyl-1,2,4-triazole], the half-inhibitory concentration (IC50) with HepG2 cells [1] is 16300 nM; in the series on MCF-7 cells [2] (MCF7, read-out: IC50 (MCF-7)) it was 12100 nM; with MCF-7 cells [2] (MCF7, read-out: IC50 range) it was 6210 to 16300 nM. Moreover, the cytotoxicity in words result with MCF-7 cells [2] is “moderate activity”.

`CC(O)CSc1nnc(-c2cc3ccccc3[nH]2)n1-c1ccc(Cl)cc1` (stereo not drawn) [13b, 4-(4-Chlorophenyl)-3-(2-hydroxyprop-1-ylsulfanyl)-5-(1H-indol-2-yl)-1,2,4-triazole]: in the series on HepG2 cells [4] (HepG2), the “cell cycle arrest phase” value is given as “arrested cell division at the S phase”. For the same compound, in the series on HepG2 cells [4] (HepG2, 0.32 μM, 48 h), the “%DIP S” value is given as 45.21%. For the same compound, the IC50 in the series on HepG2 cells [1] is 320 nM. The “toxicity to healthy cells” value in series [5] (normal cells) is reported as “no toxicity to healthy cells”. The “histopathological examination of liver tissues” value in series [3] (SEC-bearing mice treated) is “improvement in liver tissues and retained them near normal; also recorded: Mild hydropic degeneration of hepatocytes”. For the same compound, the tumor volume in series [3] (setting [10]) is 129.6 ± 13.6 mm^3. For the same compound, in series [3] (setting [11]), the Hb came out at 7.29 g/dL; the total protein is 5.6 g/dL and 5.6 ± 0.39 g/dL; the tumor weight was 74.6 mg and 74.6 ± 2.79 mg. Further, in [3] (SEC-bearing mice, 5 mg/kg BW IP, seven doses, 5 mg/kg), the “tumor inhibition ratio (TIR%)” value is 66.7% and 66.7 ± 1.06%. In addition, in series [3] (setting [12]), the “ALT” value is 50.6 U/L, the “AST” value worked out at 60.3 U/L and the “WBC” value was 4360 L⁻¹. In the series on HepG2 cells [6], the early apoptosis amounted to 23.61%; the late apoptosis was determined as 9.34%; the necrosis-induced cell death came to 6.01%; the “necrosis-induced cell death, fold increase” value is 6.1 fold. In addition, in the series with HepG2 cells [6], the “total apoptotic cell death” value came to 32.95% and the “total apoptotic cell death, fold increase” value was 34.68 fold. Further, in the series on MCF-7 cells [2] (MCF7, read-out: IC50 (MCF-7)), the 50% inhibitory concentration (IC50) came out at 1070 nM. In the series with MCF-7 cells [2], the cytotoxicity in words entry is on record as “potent cytotoxicity”. At PARP-1, this compound showed a half-inhibitory concentration (IC50) of 1.24 nM. The “cell cycle arrest phase” value in the series with MCF-7 cells [7] (MCF-7) is on record as “arrested cell division at the G2/M phase”. In addition, in the series with MCF-7 cells [7] (MCF-7, 1.07 μM, 48 h), the “%DIP G2/M” value was determined as 26.4%. In addition, it took 62.4 nM to reach half-maximal inhibition against EGFR (IC50). Moreover, in the series with MCF-7 cells [8], the early apoptosis came to 10.6%; the late apoptosis amounted to 16.9%; the necrosis-mediated cell death came to 5.06%; the “necrosis-mediated cell death, fold increase” value is reported as 4.18 fold. Also, in the series on MCF-7 cells [8], the “total apoptotic cell death” value worked out at 27.63% and the “total apoptotic cell death, fold vs control” value is listed as 26 fold.

Turning to `CNC(=O)c1cc(Oc2ccc(NC(=O)Nc3ccc(Cl)c(C(F)(F)F)c3)cc2)ccn1` [Sorafenib], the IC50 in the series with MCF-7 cells [9] was 2130 nM.

In general, inhibition refers to the drop in the measured response relative to a control, in per cent. For `OCCSc1nnc(-c2cc3ccccc3[nH]2)n1-c1ccc(Cl)cc1` [12b, 4-(4-Chlorophenyl)-3-(2-hydroxyeth-1-ylsulfanyl)-5-(1H-indol-2-yl)-1,2,4-triazole], the IC50 in the series with HepG2 cells [1] stood at 3210 nM; with MCF-7 cells [2] (MCF7, read-out: IC50 (MCF-7)) it was 2670 nM; at PARP-1, 2.13 nM; on EGFR it was 78.1 nM. Besides, the inhibition at 100 µM in [5] (read-out: cell inhibition) amounted to 80%. In addition, the cytotoxicity in words result in the series with MCF-7 cells [2] is on record as “potent cytotoxicity”.

Consider `c1ccc(CSc2nc(-c3cc4ccccc4[nH]3)n[nH]2)cc1` [I, 3-Benzylsulfanyl-5-(1H-indol-2-yl)-2H-1,2,4-triazole], for which the “IC50 (MCF-7)” value with MCF-7 was 4.53 µg/mL (≈ 14.8 µM). The “IC50 (HEPG-2)” value with HEPG-2 is 3.58 µg/mL (≈ 11.7 µM).
